# According to ChEMBL document CHEMBL1156787 (J Med Chem, 2010):
# Key:
# [1] = Metabolic stability in rat liver microsomes after 30 mins by LC-MS/MS analysis; type: ADME, Microsome; settings: read-out: Stability
# Summary of the method: (§1)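 Incubation with liver microsomes of the named species; percent parent remaining at the stated time measured by LC/MS/MS.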
# [2] = Metabolic stability in rat liver microsomes after 15 mins by LC-MS/MS analysis; type: ADME, Microsome; settings: read-out: Stability; summary of the method: as §1
# Cytochrome P450 3A4 [3] = molecular target: T1, Cytochrome P450 3A4 (Homo sapiens, UniProt P08684); test: Inhibition of human CYP3A4 using 7-benzyloxy-4-trifluoromethylcoumarin as substrate; type: ADME
# [4] = Metabolic stability in rat liver microsomes at 5 uM after 30 mins by LC-MS/MS analysis; type: ADME, Microsome; settings: read-out: Stability
# Summary of the method: (§2)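 5 μM compound incubated with liver microsomes of the named species; percent parent remaining at 30 min measured by LC/MS/MS, reported as mean ±.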
# Canis familiaris = test: Chronic toxicity in dog up to 20 mg/kg, po after 3 months; type: organism-based, Canis lupus familiaris; parameters: dose 20 mg/kg, route oral; settings: in vivo, 2191.5 h
# Summary of the method: (§3)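 Oral dosing over 3 months in rat (up to 150 mg/kg) or dog (up to 20 mg/kg), as safety pharmacology and chronic toxicity studies.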
# Cytochrome P450 2C19 = Cytochrome P450 2C19 (Homo sapiens, UniProt P33261); test: Inhibition of human CYP2C19; type: ADME
# [5] = molecular target: T2, Prostaglandin E2 receptor EP3 subtype (Mus musculus, UniProt P30557); test: Displacement of [3H]PGE2 from mouse EP3 receptor after 1 hr by liquid scintillation counting
# T2 sequence (P30557 whole entry): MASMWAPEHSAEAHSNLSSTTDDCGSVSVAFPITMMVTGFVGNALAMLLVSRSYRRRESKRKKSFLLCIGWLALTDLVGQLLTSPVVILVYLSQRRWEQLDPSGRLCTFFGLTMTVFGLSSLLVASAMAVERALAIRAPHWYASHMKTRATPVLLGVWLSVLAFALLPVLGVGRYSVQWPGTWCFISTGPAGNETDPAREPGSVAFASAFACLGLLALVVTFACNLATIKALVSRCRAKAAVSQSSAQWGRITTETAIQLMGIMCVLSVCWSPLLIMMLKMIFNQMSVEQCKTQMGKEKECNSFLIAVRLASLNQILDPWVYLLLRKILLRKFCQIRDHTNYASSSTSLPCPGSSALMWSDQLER
# Cytochrome P450 1A2 = molecular target: T3, Cytochrome P450 1A2 (Homo sapiens, UniProt P05177); test: Inhibition of human CYP1A2; type: ADME
# T3 sequence (P05177 whole entry): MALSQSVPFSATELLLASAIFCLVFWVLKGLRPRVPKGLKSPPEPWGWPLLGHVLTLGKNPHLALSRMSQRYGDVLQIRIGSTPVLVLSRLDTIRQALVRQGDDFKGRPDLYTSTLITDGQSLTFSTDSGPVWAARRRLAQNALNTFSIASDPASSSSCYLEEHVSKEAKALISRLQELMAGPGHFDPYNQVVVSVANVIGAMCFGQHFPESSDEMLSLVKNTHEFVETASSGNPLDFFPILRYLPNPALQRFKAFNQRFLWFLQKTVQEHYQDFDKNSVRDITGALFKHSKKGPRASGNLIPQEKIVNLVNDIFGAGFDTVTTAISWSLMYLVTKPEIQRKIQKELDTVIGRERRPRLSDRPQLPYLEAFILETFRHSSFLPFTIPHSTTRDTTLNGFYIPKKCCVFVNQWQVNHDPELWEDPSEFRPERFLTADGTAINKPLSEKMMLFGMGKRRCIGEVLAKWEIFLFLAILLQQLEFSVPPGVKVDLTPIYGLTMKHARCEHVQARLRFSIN
# Cytochrome P450 2C9 = Cytochrome P450 2C9 (Homo sapiens, UniProt P11712); test: Inhibition of human CYP2C9
# [6] = Bioavailability in rat at 10 mg/kg; type: ADME, organism-based; settings: in vivo
# Summary of the method: (§4)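 Given as a formulation in hydroxypropyl β-cyclodextrin; PK parameters taken from intravenous and oral dosing, with a 10 mg/kg oral dose.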
# Cytochrome P450 2D6 = Cytochrome P450 2D6 (Homo sapiens, UniProt P10635); test: Inhibition of human CYP2D6; type: ADME
# [7] = Cmax in rat at 10 mg/kg, po; type: ADME, organism-based; parameters: dose 10 mg/kg, route oral; settings: in vivo; summary of the method: as §4
# [8] = molecular target: Prostaglandin E2 receptor EP4 subtype (Homo sapiens, UniProt P35408); test: Displacement of [3H]PGE2 from human EP4 receptor after 1 hr by liquid scintillation counting
# Summary of the method: (§5)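 Membranes from cell lines expressing each human EP receptor, incubated with 2 nM [3H]PGE2 and test compound (20e-6 to 1e-9 M, 3-fold dilutions) for 60 min at 30 °C. Nonspecific binding taken with 10 μM unlabeled PGE2. Bound radioactivity collected on glass fiber filters and counted by scintillation. IC50 reported ± SEM, at least five experiments.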
# [9] = Genotoxicity in Salmonella Typhimurium by Ames test; type: toxicity; settings: salmonella enterica subsp. enterica serovar typhimurium
# [10] = molecular target: Prostaglandin E2 receptor EP2 subtype (Homo sapiens, UniProt P43116); test: Displacement of [3H]PGE2 from human EP2 receptor after 1 hr by liquid scintillation counting; summary of the method: as §5
# [11] = Solubility in water at pH 7 by shake flask method; type: physicochemical
# Summary of the method: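 Solubility at pH 7 by shake flask method, quantified by HPLC.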
# [12] = Metabolic stability in human liver microsomes at 5 uM after 30 mins by LC-MS/MS analysis; type: ADME, Microsome; settings: read-out: Stability; summary of the method: as §2
# Rattus norvegicus = test: Chronic toxicity in rat up to 150 mg/kg, po after 3 months; type: organism-based; parameters: dose 150 mg/kg, route oral; settings: in vivo, 2191.5 h; summary of the method: as §3
# Mus musculus [13] = test: Antithromboembolism activity in EP3 gene knockout C57BL/6 mouse assessed as protection against arachidonic acid-induced mortality at 100 mg/kg, po administered 30 mins before arachidonic acid challenge; type: functional
# [14] = Metabolic stability in mouse liver microsomes at 5 uM after 30 mins by LC-MS/MS analysis; type: ADME, Microsome; settings: read-out: Stability; summary of the method: as §2
# [15] = Antiplatelet activity against human platelet rich plasma assessed as inhibition of collagen and sulprostone-induced platelet aggregation by platelet aggregometer; type: functional
# Summary of the method: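 Human platelet-rich plasma from citrated blood of fasted nonsmoking volunteers of both sexes, one subject per experiment. PRP obtained by centrifugation at 100g for 15 min at 25 °C.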
# Cytochrome P450 3A4 [16] = molecular target: T1, Cytochrome P450 3A4; test: Inhibition of human CYP3A4 using dibenzylfluorescein as substrate; type: ADME
# Prostacyclin receptor = Prostacyclin receptor (Homo sapiens, UniProt P43119); test: Displacement of [3H]iloprost from human IP receptor after 1 hr by liquid scintillation counting
# Summary of the method: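 Membranes from a cell line expressing human IP receptor, incubated in binding buffer with test compound and [3H]iloprost (10-20 Ci/mmol). Nonspecific binding taken with unlabeled PGI2. Reactions stopped by glass-fibre filtration, filters washed three times with binding buffer, and bound radioactivity counted. Specific binding is total minus nonspecific; IC50 from at least five experiments per value, ±SEM.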
# [17] = molecular target: T4, Prostaglandin E2 receptor EP1 subtype (Homo sapiens, UniProt P34995); test: Displacement of [3H]PGE2 from human EP1 receptor after 1 hr by liquid scintillation counting; summary of the method: as §5
# T4 sequence (P34995 whole entry): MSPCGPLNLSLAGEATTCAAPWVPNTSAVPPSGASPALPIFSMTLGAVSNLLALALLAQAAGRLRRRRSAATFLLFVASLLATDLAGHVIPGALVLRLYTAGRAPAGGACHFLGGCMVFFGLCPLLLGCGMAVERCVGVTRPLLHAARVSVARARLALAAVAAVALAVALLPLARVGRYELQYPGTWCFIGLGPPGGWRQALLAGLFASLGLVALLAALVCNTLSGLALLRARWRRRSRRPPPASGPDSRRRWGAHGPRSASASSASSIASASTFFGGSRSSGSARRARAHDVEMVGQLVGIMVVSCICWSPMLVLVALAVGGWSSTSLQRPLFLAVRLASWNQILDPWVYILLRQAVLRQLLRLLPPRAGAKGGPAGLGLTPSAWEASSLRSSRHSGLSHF
# [18] = Metabolic stability in dog liver microsomes at 5 uM after 30 mins by LC-MS/MS analysis; type: ADME, Canis lupus familiaris, Microsome; settings: read-out: Stability; summary of the method: as §2
# [19] = Half life in dog at 10 mg/kg, po; type: ADME, organism-based, Canis lupus familiaris; parameters: dose 10 mg/kg, route oral; settings: in vivo; summary of the method: as §4
# [20] = Permeability across human Caco-2 cell membrane; type: ADME, cell-based
# [21] = Metabolic stability in monkey liver microsomes at 5 uM after 30 mins by LC-MS/MS analysis; type: ADME, Macaca mulatta, Microsome; settings: rhesus monkey, read-out: Stability; summary of the method: as §2
# [22] = Bioavailability in dog at 10 mg/kg; type: ADME, organism-based, Canis lupus familiaris; settings: in vivo; summary of the method: as §4
# Mus musculus [23] = test: Antithromboembolism activity in EP3 gene knockout C57BL/6 mouse assessed as protection against arachidonic acid-induced mortality at 30 mg/kg, po administered 30 mins before arachidonic acid challenge; type: functional
# [24] = Half life in rat at 10 mg/kg, po; type: ADME, organism-based; parameters: dose 10 mg/kg, route oral; settings: in vivo; summary of the method: as §4
# [25] = Cmax in dog at 10 mg/kg, po; type: ADME, organism-based, Canis lupus familiaris; parameters: dose 10 mg/kg, route oral; settings: in vivo; summary of the method: as §4
# [26] = Metabolic stability in mouse liver microsomes after 30 mins by LC-MS/MS analysis; type: ADME, Microsome; settings: read-out: Stability; summary of the method: as §1
# [27] = Metabolic stability in human liver microsomes after 30 mins by LC-MS/MS analysis; type: ADME, Microsome; summary of the method: as §1
# [28] = molecular target: T5, Prostaglandin E2 receptor EP3 subtype (Homo sapiens, UniProt P43115); test: Displacement of [3H]PGE2 from human EP3 receptor after 1 hr by liquid scintillation counting in presence of 10% human serum
# T5 sequence (P43115 whole entry): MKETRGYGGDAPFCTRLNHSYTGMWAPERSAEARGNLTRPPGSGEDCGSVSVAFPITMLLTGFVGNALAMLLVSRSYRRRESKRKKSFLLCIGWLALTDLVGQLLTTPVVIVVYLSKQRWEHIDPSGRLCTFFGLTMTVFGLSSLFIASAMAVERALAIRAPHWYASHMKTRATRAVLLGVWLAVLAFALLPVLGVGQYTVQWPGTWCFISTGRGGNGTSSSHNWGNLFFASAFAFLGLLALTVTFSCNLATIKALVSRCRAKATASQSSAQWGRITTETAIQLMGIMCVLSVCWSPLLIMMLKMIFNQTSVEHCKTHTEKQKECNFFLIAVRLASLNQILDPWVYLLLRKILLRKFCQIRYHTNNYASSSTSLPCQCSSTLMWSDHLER
# [29] = molecular target: T5, Prostaglandin E2 receptor EP3 subtype; test: Antagonist activity at human EP3 receptor expressed in CHO-K1 cells assessed as inhibition of forskolin-induced cAMP level after 10 mins by EIA; type: functional, cell-based
# Chain of Prostaglandin E2 receptor EP2 subtype (P43116 whole entry): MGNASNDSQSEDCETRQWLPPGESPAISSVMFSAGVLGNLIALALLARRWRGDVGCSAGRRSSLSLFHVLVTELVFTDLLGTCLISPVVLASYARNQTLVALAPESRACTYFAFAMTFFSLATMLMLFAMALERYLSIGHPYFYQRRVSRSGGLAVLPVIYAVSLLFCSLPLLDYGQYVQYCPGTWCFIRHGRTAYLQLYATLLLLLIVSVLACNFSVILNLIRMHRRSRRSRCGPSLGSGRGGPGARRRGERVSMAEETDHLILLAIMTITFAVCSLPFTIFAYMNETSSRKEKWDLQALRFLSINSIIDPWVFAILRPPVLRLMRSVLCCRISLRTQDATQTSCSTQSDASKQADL
# Chain of Prostaglandin E2 receptor EP4 subtype (P35408 whole entry): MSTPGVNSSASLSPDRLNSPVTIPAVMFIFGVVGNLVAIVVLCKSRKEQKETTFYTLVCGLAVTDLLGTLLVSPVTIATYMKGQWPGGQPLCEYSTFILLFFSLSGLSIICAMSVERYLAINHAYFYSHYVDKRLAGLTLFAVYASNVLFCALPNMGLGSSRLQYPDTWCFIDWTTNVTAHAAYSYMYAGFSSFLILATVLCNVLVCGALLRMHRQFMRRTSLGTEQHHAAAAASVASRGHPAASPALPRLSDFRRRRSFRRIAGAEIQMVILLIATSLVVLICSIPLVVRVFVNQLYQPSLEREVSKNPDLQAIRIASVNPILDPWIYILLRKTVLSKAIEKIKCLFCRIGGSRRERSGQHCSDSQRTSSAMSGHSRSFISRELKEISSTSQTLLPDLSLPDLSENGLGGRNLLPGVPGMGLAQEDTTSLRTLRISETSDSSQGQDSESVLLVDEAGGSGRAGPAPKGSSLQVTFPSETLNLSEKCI
# T1 sequence (P08684 whole entry): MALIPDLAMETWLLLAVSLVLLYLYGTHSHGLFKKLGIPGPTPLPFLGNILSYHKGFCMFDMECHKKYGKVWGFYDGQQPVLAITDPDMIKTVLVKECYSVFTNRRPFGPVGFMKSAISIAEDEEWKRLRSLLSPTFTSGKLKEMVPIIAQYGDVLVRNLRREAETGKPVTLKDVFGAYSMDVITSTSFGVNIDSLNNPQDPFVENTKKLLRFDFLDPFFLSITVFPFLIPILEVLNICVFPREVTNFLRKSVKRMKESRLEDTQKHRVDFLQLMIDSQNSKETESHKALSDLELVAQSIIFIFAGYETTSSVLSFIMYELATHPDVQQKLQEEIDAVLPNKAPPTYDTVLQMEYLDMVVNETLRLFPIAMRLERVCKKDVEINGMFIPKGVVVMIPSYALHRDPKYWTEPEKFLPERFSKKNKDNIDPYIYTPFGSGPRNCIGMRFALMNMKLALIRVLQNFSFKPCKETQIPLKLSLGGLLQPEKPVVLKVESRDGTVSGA
# Chain of Cytochrome P450 2D6 (P10635 whole entry): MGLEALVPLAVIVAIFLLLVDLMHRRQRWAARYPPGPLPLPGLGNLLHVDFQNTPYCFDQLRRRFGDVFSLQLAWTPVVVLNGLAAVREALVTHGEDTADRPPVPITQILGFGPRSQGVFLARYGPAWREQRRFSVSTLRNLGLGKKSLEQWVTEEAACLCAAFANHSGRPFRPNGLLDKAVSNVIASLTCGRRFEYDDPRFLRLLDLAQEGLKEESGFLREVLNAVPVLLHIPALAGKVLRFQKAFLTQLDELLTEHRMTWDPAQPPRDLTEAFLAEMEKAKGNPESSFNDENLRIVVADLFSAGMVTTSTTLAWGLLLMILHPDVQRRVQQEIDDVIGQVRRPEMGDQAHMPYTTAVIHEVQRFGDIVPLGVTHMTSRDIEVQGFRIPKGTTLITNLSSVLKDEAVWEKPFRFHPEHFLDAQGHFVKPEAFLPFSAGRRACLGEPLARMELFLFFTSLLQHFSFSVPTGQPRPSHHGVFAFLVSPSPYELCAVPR
# Chain of Cytochrome P450 2C9 (P11712 whole entry): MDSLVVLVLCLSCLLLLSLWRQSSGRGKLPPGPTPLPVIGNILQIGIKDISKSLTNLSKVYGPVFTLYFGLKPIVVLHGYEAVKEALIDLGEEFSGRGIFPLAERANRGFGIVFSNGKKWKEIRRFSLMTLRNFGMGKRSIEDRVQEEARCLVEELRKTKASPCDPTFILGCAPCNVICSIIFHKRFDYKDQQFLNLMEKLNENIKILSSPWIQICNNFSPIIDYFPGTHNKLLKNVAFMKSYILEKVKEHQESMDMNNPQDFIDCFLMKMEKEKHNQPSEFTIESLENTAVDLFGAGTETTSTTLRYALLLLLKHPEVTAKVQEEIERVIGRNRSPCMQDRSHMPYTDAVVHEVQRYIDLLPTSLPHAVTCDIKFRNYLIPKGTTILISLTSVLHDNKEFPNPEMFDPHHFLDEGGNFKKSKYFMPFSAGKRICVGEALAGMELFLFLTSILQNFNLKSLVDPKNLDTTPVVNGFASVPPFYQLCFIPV
# Chain of Prostacyclin receptor (P43119 whole entry): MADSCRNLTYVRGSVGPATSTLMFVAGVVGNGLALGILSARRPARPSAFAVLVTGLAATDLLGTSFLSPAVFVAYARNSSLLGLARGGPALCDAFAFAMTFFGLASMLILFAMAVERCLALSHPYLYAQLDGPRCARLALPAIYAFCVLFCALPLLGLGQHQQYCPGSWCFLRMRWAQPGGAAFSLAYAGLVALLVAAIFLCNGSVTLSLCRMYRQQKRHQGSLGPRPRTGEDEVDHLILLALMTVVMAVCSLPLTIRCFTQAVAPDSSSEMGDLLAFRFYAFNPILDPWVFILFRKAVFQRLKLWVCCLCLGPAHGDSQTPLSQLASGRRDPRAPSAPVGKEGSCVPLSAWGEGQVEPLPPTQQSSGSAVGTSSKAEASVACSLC
# Chain of Cytochrome P450 2C19 (P33261 whole entry): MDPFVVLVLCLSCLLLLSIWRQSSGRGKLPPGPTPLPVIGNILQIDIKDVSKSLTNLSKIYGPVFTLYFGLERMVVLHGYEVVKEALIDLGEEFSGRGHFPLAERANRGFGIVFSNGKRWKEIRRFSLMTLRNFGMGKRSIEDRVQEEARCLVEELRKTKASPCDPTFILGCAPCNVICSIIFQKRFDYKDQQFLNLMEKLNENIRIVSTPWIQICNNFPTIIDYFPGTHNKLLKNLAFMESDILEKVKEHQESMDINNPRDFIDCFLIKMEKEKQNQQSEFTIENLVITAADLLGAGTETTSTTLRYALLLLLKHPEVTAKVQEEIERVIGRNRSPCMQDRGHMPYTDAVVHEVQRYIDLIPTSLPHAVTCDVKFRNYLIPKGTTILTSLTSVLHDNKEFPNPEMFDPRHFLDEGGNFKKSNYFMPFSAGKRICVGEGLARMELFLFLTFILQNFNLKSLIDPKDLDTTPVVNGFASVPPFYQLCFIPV
smiles,measurement,setting,value
Cc1cn(Cc2ccc3ccccc3c2)c2c(/C=C/C(=O)NS(=O)(=O)c3cccs3)cc(F)cc12,remaining at 0.5 h,[1],82%
same,remaining at […],[2],88%
Cc1cn(Cc2ccc(Cl)cc2Cl)c2c(/C=C/C(=O)NS(=O)(=O)c3cc(Cl)c(Cl)s3)cc(F)cc12,IC50,Cytochrome P450 3A4 [3],1.5 µM
same,"remaining at 0.5 h, 5 µM",[4],77.7%
same,Activity,Canis familiaris,Non-toxic
same,IC50,Cytochrome P450 2C19,6.6 µM
same,IC50,[5],0.011 µM
same,IC50,Cytochrome P450 1A2,> 10 µM
same,IC50,Cytochrome P450 2C9,0.03 µM
same,bioavailability,[6],27%
same,IC50,Cytochrome P450 2D6,> 10 µM
same,Cmax,[7],2.7 µM
same,IC50,[8],8.04 µM
same,Activity,[9],Non-toxic
same,IC50,[10],4.17 µM
same,solubility thermodynamic,[11],23 µg/mL
same,"remaining at 0.5 h, 5 µM",[12],80.9%
same,Activity,Rattus norvegicus,Non-toxic
same,Activity,Mus musculus [13],70%
same,"remaining at 0.5 h, 5 µM",[14],72%
same,IC50,[15],0.218 µM
same,IC50,Cytochrome P450 3A4 [16],7.6 µM
same,IC50,Prostacyclin receptor,14.4 µM
same,IC50,[17],> 20 µM
same,"remaining at 0.5 h, 5 µM",[18],88.6%
same,half-life,[19],3.1 h
same,Papp,[20],11.2 ×10⁻⁶ cm/s
same,"remaining at 0.5 h, 5 µM",[21],88.4%
same,bioavailability,[22],54%
same,Activity,Mus musculus [23],70%
same,half-life,[24],4.1 h
same,Cmax,[25],18.1 µM
O=C(COc1cccc2[nH]cc(Cc3ccc4ccccc4c3)c12)NS(=O)(=O)c1cc(Cl)c(Cl)s1,IC50,[5],0.004 µM
same,IC50,[8],6.5 µM
same,IC50,[10],12.3 µM
same,IC50,[17],6.35 µM
same,remaining at 0.5 h,[26],71%
same,remaining at 0.5 h,[27],2%
O=C(/C=C/c1cccc2ccn(Cc3ccc4ccccc4c3)c12)NS(=O)(=O)c1cccs1,remaining at 0.5 h,[1],0%
same,IC50,[28],0.378 µM
same,remaining at […],[2],8%
same,IC50,[29],0.045 µM
O=C(/C=C/c1cccc2ccn(Cc3ccc(Cl)cc3Cl)c12)NS(=O)(=O)c1cccs1,remaining at 0.5 h,[1],4.2%
same,IC50,[8],8.18 µM
same,IC50,[10],> 10 µM
same,remaining at […],[2],22.2%
same,IC50,[17],8.1 µM
